Assay: Single-dose plasma pharmacokinetics of oral ixazomib by hepatic function group
Format: in vivo, human
Details: for AUC(0-t) / Tmax: human, plasma; for AUC(0-t): oral; for Tmax: po; for Dose-normalized AUC 0–last (total) / Unbound AUC 0-last / Unbound dose-normalized AUC 0–last / C max (total) / Dose-normalized C max (total) / Unbound C max / Unbound dose-normalized C max: geometric mean (%CV)
Outline: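 Solid tumour patients took a single oral dose on day 1. Moderate impairment was total bilirubin >1.5–3 × ULN and severe >3 × ULN. Plasma was sampled predose and 0.5–336 h post-dose and assayed by validated reverse-phase LC/MS/MS. Parameters were noncompartmental. Dose-normalized values were log-transformed, with ratios and 90% CI versus normal from a mixed-effects ANOVA, group fixed.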

[1] = moderate impairment vs. normal function
[2] = moderate impairment, 2.3 mg, n = 10
[3] = moderate impairment, 2.3 mg, n = 13
[4] = moderate/severe hepatic impairment combined
[5] = moderate/severe impairment combined vs. normal function
[6] = severe impairment vs. normal function
[7] = severe impairment, 1.5 mg, n = 11
[8] = severe impairment, 1.5 mg, n = 18

## CC(C)C[C@H](NC(=O)CNC(=O)c1cc(Cl)ccc1Cl)B(O)O [ixazomib]
1.5 mg
  AUC(0-t): 489 ng·h/mL
  Tmax: 1.21 h
2.3 mg
  AUC(0-t): 846 ng·h/mL
  Tmax: 1.5 h
4 mg
  AUC(0-t): 1160 ng·h/mL
  Tmax: 0.95 h
  Tmax: 0.95 to 1.5 h
Moderate hepatic impairment
  unbound dose-normalized C max, percent higher than normal hepatic function: 27%
[1]
  Geometric least squares mean ratio (90% CI), total dose-normalized AUC 0–last: 1.27 (0.77, 2.11)
  Geometric least squares mean ratio (90% CI), total dose-normalized C max: 1.21 (0.74, 2.00)
  Geometric least squares mean ratio (90% CI), unbound dose-normalized AUC 0–last: 1.32 (0.70, 2.50)
  Geometric least squares mean ratio (90% CI), unbound dose-normalized C max: 1.27 (0.74, 2.18)
[2]
  Dose-normalized AUC 0–last (total): 368 (49) h·ng ml^−1 mg^−1
  Unbound AUC 0-last: 7.33 (61) h·ng ml^−1
  Unbound dose-normalized AUC 0–last: 3.19 (61) h·ng ml^−1 mg^−1
[3]
  C max (total): 42.5 (63) ng ml^−1
  Dose-normalized C max (total): 18.5 (63) ng ml^−1 mg^−1
  Unbound C max: 0.372 (80) ng ml^−1
  Unbound dose-normalized C max: 0.162 (80) ng ml^−1 mg^−1
[4]
  total dose-normalized C max, percent higher than normal hepatic function: 17%
  unbound dose-normalized C max, percent higher than normal hepatic function: 24%
[5]
  Geometric least squares mean ratio (90% CI), total dose-normalized AUC 0–last: 1.20 (0.79, 1.82)
  Geometric least squares mean ratio (90% CI), total dose-normalized C max: 1.17 (0.77, 1.78)
  Geometric least squares mean ratio (90% CI), unbound dose-normalized AUC 0–last: 1.27 (0.75, 2.16)
  Geometric least squares mean ratio (90% CI), unbound dose-normalized C max: 1.24 (0.79, 1.95)
Normal function, 4 mg, n = 12
  C max (total): 61.0 (54) ng ml^−1
  Dose-normalized AUC 0–last (total): 289 (41) h·ng ml^−1 mg^−1
  Dose-normalized C max (total): 15.3 (54) ng ml^−1 mg^−1
  Unbound AUC 0-last: 9.65 (50) h·ng ml^−1
  Unbound C max: 0.509 (47) ng ml^−1
  Unbound dose-normalized AUC 0–last: 2.41 (50) h·ng ml^−1 mg^−1
  Unbound dose-normalized C max: 0.127 (47) ng ml^−1 mg^−1
Severe hepatic impairment
  unbound dose-normalized AUC0–last, percent higher than normal hepatic function: 23%
  unbound dose-normalized C max, percent higher than normal hepatic function: 21%
[6]
  Geometric least squares mean ratio (90% CI), total dose-normalized AUC 0–last: 1.13 (0.69, 1.84)
  Geometric least squares mean ratio (90% CI), total dose-normalized C max: 1.14 (0.72, 1.82)
  Geometric least squares mean ratio (90% CI), unbound dose-normalized AUC 0–last: 1.23 (0.66, 2.29)
  Geometric least squares mean ratio (90% CI), unbound dose-normalized C max: 1.21 (0.74, 2.01)
[7]
  Unbound AUC 0-last: 4.44 (63) h·ng ml^−1
  Unbound dose-normalized AUC 0–last: 2.96 (63) h·ng ml^−1 mg^−1
[8]
  C max (total): 26.1 (70) ng ml^−1
  Dose-normalized C max (total): 17.4 (70) ng ml^−1 mg^−1
  Unbound C max: 0.232 (84) ng ml^−1
  Unbound dose-normalized C max: 0.154 (84) ng ml^−1 mg^−1

Source: paper PMC5089614 (British Journal of Clinical Pharmacology, 2016)
